Our source for the Activity values is ChEMBL document CHEMBL1127388, “Synthesis and structure-activity relationships in a series of antiinflammatory corticosteroid analogues, halomethyl androstane-17 beta-carbothioates and -17 beta-carboselenoates” (1994).

Assay type in all cases: functional
One assay is filed under the species Homo sapiens. In words: Tested for human vasoconstrictor activity relative to fluocinolone acetonide (100).
Assay [1] deals with Mus musculus. The assay is described as follows: Systemic corticosteroid activity after topical application relative to fluocinolone acetonide in mice. A digest of the protocol:
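Mice (25–30 g), nine groups of 10, given topical steroid in acetone daily for seven consecutive days; reference fluocinolone acetonide daily doses 0.47, 1.9, 7.5 and 30 µg; vehicle controls. Day after last dose, Et₂O vapor stress 1 min, re-anaesthetised with Et₂O; blood of two mice pooled; plasma corticosterone read fluorimetrically; potency from log daily dose vs corticosterone.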

Assay [2] concerns Mus musculus. In words: Topical anti-inflammatory activity relative to fluocinolone acetonide in mice. An outline of the steps: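 Croton oil ear test in mice (22–28 g), nine groups of 10; steroid dissolved in croton oil (2 vol)/EtOH (20)/Et₂O (78), 0.02 mL to inner aspect of both ears; reference doses 0.015, 0.06, 0.25, 1 µg; untreated-oil controls; ears weighed after 6 h; potency from log dose vs ear weight.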

For assay [3], the system named is Rattus norvegicus. In words: Systemic corticosteroid activity after topical application relative to fluocinolone acetonide in rats. An outline of the steps:
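Rats (170–200 g), seven groups of six, fur clipped, ca. 2 cm² dorsal area dosed once daily for seven days with steroid in acetone (0.02 mL; reference 0.5, 2, 8 µg). Day after final dose: Et₂O stress 1 min, 20 min later pentobarbitone i.p., cardiac blood; fluorimetric plasma corticosterone or adrenal weights; potency from log daily dose.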

In assay [4] the test system is Rattus norvegicus. The assay is described as follows: Topical anti-inflammatory activity relative to fluocinolone acetonide in rats. A digest of the protocol: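 Modified Tonelli croton oil ear test: rats (54–70 g), 7 groups of 10; graded steroid doses in croton oil (5 vol)/EtOH (20)/Et₂O (75), 0.04 mL to inner aspect of both ears (reference 0.06, 0.25, 1 µg); control gets unmedicated oil. After 6 h, CO₂ kill, ears weighed separately; relative potency by ANOVA on log dose and ear weight.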

`CCC(=O)O[C@]1(C(=O)SCF)CCC2C3CCC4=CC(=O)C=C[C@]4(C)[C@@]3(F)[C@@H](O)C[C@@]21C` (stereo partly specified): the Activity in the assay filed under Homo sapiens worked out at 1984; in the assay on Mus musculus [1] it was 149; in the assay with Mus musculus [2] it was 63; in the assay with Rattus norvegicus [3], 1.5; in the assay with Rattus norvegicus [4] it was 39.

On to `CCC(=O)O[C@]1(C(=O)SCF)[C@H](C)C[C@H]2[C@@H]3C[C@H](F)C4=CC(=O)C=C[C@]4(C)[C@@]3(F)[C@@H](O)C[C@@]21C` [FLUTICASONE PROPIONATE], for which the Activity is reported as 945 in the assay filed under Homo sapiens; 1 in the assay with Mus musculus [1]; 113 with Mus musculus [2]; 1.5 in the assay on Rattus norvegicus [3]; 85 in the assay on Rattus norvegicus [4].

Regarding `CC(=O)O[C@]1(C(=O)SCF)[C@@H](C)CC2C3CCC4=CC(=O)C=C[C@]4(C)[C@@]3(F)[C@@H](O)C[C@@]21C` (stereo partly specified), the Activity was found to be 1388 in the assay listed under Homo sapiens, 67 with Mus musculus [2], 13.5 with Rattus norvegicus [3] and 40 in the assay on Rattus norvegicus [4].

With `CC1(C)O[C@@H]2C[C@H]3[C@@H]4C[C@H](F)C5=CC(=O)C=C[C@]5(C)[C@@]4(F)[C@@H](O)C[C@]3(C)[C@]2(C(=O)CO)O1` [FLUOCINOLONE ACETONIDE], the Activity in the assay listed under Homo sapiens, with Mus musculus [1], in the assay on Mus musculus [2], in the assay on Rattus norvegicus [3] and in the assay with Rattus norvegicus [4] was 100 each time.

Take `CCCC(=O)O[C@]1(C(=O)SCF)[C@H](C)CC2C3C[C@H](F)C4=CC(=O)C=C[C@]4(C)[C@@]3(F)[C@@H](O)C[C@@]21C` (stereo partly specified): the Activity in the assay filed under Homo sapiens turned out to be 299; with Mus musculus [1], 0.7; in the assay with Mus musculus [2], 55; with Rattus norvegicus [4] it was 55.

For `CCC(=O)O[C@]1(C(=O)SCCl)CCC2C3CCC4=CC(=O)C=C[C@]4(C)[C@@]3(F)[C@@H](O)C[C@@]21C` (stereo partly specified), the results for the Activity in the assay listed under Homo sapiens, in the assay on Mus musculus [1] and in the assay with Mus musculus [2] were 916, 100 and 20, respectively.

As for `C=C1CC2C3CCC4=CC(=O)C=C[C@]4(C)[C@@]3(F)[C@@H](O)C[C@]2(C)[C@@]1(OC(=O)CC)C(=O)[Se]C` (stereo partly specified), the Activity is recorded as 187 in the assay filed under Homo sapiens, 27 with Mus musculus [2], under 0.2 in the assay on Rattus norvegicus [3] and 19 in the assay with Rattus norvegicus [4].

As for `C=C1CC2C3CCC4=CC(=O)C=C[C@]4(C)[C@@]3(F)[C@@H](O)C[C@]2(C)[C@@]1(OC(=O)CC)C(=O)[Se]CCl` (stereo partly specified), the Activity worked out at 200 in the assay listed under Homo sapiens, 2 in the assay on Mus musculus [1], 40 in the assay with Mus musculus [2] and 16 with Rattus norvegicus [4].

With `C=C1CC2C3CCC4=CC(=O)C=C[C@]4(C)[C@@]3(F)[C@@H](O)C[C@]2(C)[C@@]1(OC(=O)CC)C(=O)SCCl` (stereo partly specified), the Activity is given as 365 in the assay listed under Homo sapiens; 2 with Mus musculus [1]; 42 with Mus musculus [2]; 0.8 in the assay with Rattus norvegicus [3]; 12 with Rattus norvegicus [4].

With `C=C1CC2C3C[C@H](F)C4=CC(=O)C=C[C@]4(C)[C@@]3(F)[C@@H](O)C[C@]2(C)[C@@]1(OC(=O)CC)C(=O)SCF` (stereo partly specified), the Activity in the assay listed under Homo sapiens is listed as 1048; in the assay on Mus musculus [1], over 100; in the assay on Mus musculus [2], 197.

With `CCC(=O)O[C@]1(C(=O)SCCl)[C@@H](C)CC2C3CCC4=CC(=O)C=C[C@]4(C)[C@@]3(F)[C@@H](O)C[C@@]21C` (stereo partly specified), the Activity in the assay listed under Homo sapiens came to 1469; in the assay on Mus musculus [1] it was 44; in the assay on Mus musculus [2] it was 41; with Rattus norvegicus [3], 0.9; in the assay with Rattus norvegicus [4], 36.

`CCC(=O)O[C@]1(C(=O)SCF)[C@H](C)CC2C3CCC4=CC(=O)C=C[C@]4(C)[C@@]3(F)[C@@H](O)C[C@@]21C` (stereo partly specified) had an Activity in the assay listed under Homo sapiens of 653.

Consider `CCCC(=O)O[C@]1(C(=O)SCCl)[C@@H](C)CC2C3CCC4=CC(=O)C=C[C@]4(C)[C@@]3(F)[C@@H](O)C[C@@]21C` (stereo partly specified), for which the Activity in the assay filed under Homo sapiens came out at 143.

With `CCC(=O)O[C@]1(C(=O)SCF)[C@@H](C)CC2C3CCC4=CC(=O)C=C[C@]4(C)[C@@]3(F)[C@@H](O)C[C@@]21C` (stereo partly specified), the Activity is listed as 1262 in the assay filed under Homo sapiens; 450 in the assay on Mus musculus [1]; 89 in the assay on Mus musculus [2]; 13 with Rattus norvegicus [3]; 39 with Rattus norvegicus [4].

On to `CCC(=O)O[C@]1(C(=O)SCF)CCC2C3C[C@H](F)C4=CC(=O)C=C[C@]4(C)[C@H]3[C@@H](O)C[C@@]21C` (stereo partly specified), for which the Activity is 697 in the assay filed under Homo sapiens, over 200 with Mus musculus [1], 56 with Mus musculus [2] and 97 in the assay on Rattus norvegicus [4].

With `CCC(=O)O[C@]1(C(=O)SCCl)[C@H](C)CC2C3C[C@H](F)C4=CC(=O)C=C[C@]4(C)[C@@]3(F)[C@@H](O)C[C@@]21C` (stereo partly specified), the Activity in the assay filed under Homo sapiens is 124; with Mus musculus [1] it was 0.04; with Mus musculus [2], 56; in the assay on Rattus norvegicus [3], under 0.02; in the assay on Rattus norvegicus [4], 29.

Take `CCC(=O)O[C@]1(C(=O)SCF)[C@@H](C)CC2C3CCC4=CC(=O)C=C[C@]4(C)[C@H]3[C@@H](O)C[C@@]21C` (stereo partly specified): the Activity in the assay filed under Homo sapiens is 800; in the assay on Mus musculus [2], 50; in the assay with Rattus norvegicus [3], 5.1; with Rattus norvegicus [4], 44.

As for `C=C1CC2C3C[C@H](F)C4=CC(=O)C=C[C@]4(C)[C@@]3(F)[C@@H](O)C[C@]2(C)[C@@]1(OC(=O)CC)C(=O)SCCl` (stereo partly specified), the Activity in the assay filed under Homo sapiens is given as 170; in the assay on Mus musculus [1], over 100; in the assay with Mus musculus [2], 108.

As for `CC(=O)O[C@]1(C(=O)SCCl)[C@@H](C)CC2C3CCC4=CC(=O)C=C[C@]4(C)[C@@]3(F)[C@@H](O)C[C@@]21C` (stereo partly specified), the Activity in the assay filed under Homo sapiens was determined as 544; in the assay with Mus musculus [1], 14.7; in the assay on Mus musculus [2], 59; in the assay with Rattus norvegicus [3] it was 0.5; with Rattus norvegicus [4], 24.

With `CCC(=O)O[C@]1(C(=O)SCCl)[C@@H](C)CC2C3CCC4=CC(=O)C=C[C@]4(C)[C@H]3[C@@H](O)C[C@@]21C` (stereo partly specified), the Activity in the assay filed under Homo sapiens is 295; in the assay on Mus musculus [2] it was 27; with Rattus norvegicus [3] it was 1.4; in the assay on Rattus norvegicus [4], 29.

Turning to `C=C1CC2C3CCC4=CC(=O)C=C[C@]4(C)[C@@]3(F)[C@@H](O)C[C@]2(C)[C@@]1(OC(=O)CC)C(=O)SCF` (stereo partly specified), the Activity in the assay listed under Homo sapiens was 1497; with Mus musculus [1], 44; in the assay with Mus musculus [2] it was 41; in the assay on Rattus norvegicus [3] it was 2.5; in the assay with Rattus norvegicus [4] it was 20.

Compound `CCC(=O)O[C@]1(C(=O)SCI)[C@@H](C)CC2C3CCC4=CC(=O)C=C[C@]4(C)[C@@]3(F)[C@@H](O)C[C@@]21C` (stereo partly specified) gave an Activity in the assay listed under Homo sapiens of 41.

With `CCC(=O)O[C@]1(C(=O)SCBr)[C@@H](C)CC2C3CCC4=CC(=O)C=C[C@]4(C)[C@@]3(F)[C@@H](O)C[C@@]21C` (stereo partly specified), the Activity in the assay filed under Homo sapiens is 254.

In the case of `CC(=O)O[C@]1(C(=O)SCF)[C@H](C)CC2C3C[C@H](F)C4=CC(=O)C=C[C@]4(C)[C@@]3(F)[C@@H](O)C[C@@]21C` (stereo partly specified), the Activity amounted to 392 in the assay filed under Homo sapiens; 2.9 in the assay with Mus musculus [1]; 76 in the assay with Mus musculus [2]; 3 in the assay on Rattus norvegicus [3]; 88 in the assay with Rattus norvegicus [4].
